From ChEMBL document CHEMBL3856209, “Novel pyrazolopyridine derivatives as potential angiogenesis inhibitors: Synthesis, biological evaluation and transcriptome-based mechanistic analysis” (Eur J Med Chem, 2016)
Calls of active or inactive are those of the source.

Columns and labels:
HUVEC [1] = assay: Effect on CTHRC1 gene expression in serum-starved HUVEC after 6 hrs by microarray analysis relative to control; assay type: functional, Homo sapiens
Procedure, shortened: (§1)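 Confluent, serum-starved HUVEC (pooled from 3–5 donors, passage ≤4) treated with 2 μM compound or vehicle with 2.5% FBS for 6 h or 24 h. Total RNA hybridized to Illumina Human-HT12 arrays. Data were background-corrected, vst-transformed and rsn-normalized. Hits called by moderated paired t-test versus DMSO-treated cells, p < 0.05 and log2 fold change >|0.5|.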

HUVEC [2] = assay: Effect on TK1 gene expression in serum-starved HUVEC after 6 hrs by microarray analysis relative to control; assay type: functional, Homo sapiens
HUVEC [3] = assay: Effect on SULF1 gene expression in serum-starved HUVEC after 6 hrs by microarray analysis relative to control; assay type: functional, Homo sapiens
[4] = Upregulation of SQLE gene expression in serum-starved HUVEC at 2 uM after 24 hrs by qRT-PCR analysis; assay type: functional, cell-based; conditions: Homo sapiens
HUVEC [5] = assay: Effect on HLA-DRB4 gene expression in serum-starved HUVEC after 24 hrs by microarray analysis relative to control; assay type: functional, Homo sapiens
HUVEC [6] = assay: Effect on HLA-DRA gene expression in serum-starved HUVEC after 6 hrs by microarray analysis relative to control; assay type: functional, Homo sapiens
HUVEC [7] = assay: Effect on TYMP gene expression in serum-starved HUVEC after 6 hrs by microarray analysis relative to control; assay type: functional, Homo sapiens
HUVEC [8] = assay: Effect on ACSS2 gene expression in serum-starved HUVEC after 6 hrs by microarray analysis relative to control; assay type: functional, Homo sapiens
Procedure, shortened: (§2)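 Serum-starved confluent HUVEC treated with 2 μM compound or DMSO in 2.5% FBS for 6 h or 24 h; RNA hybridized to Illumina Human-HT12 arrays. Data background-corrected, vst-transformed and rsn-normalized. Differential probes called by moderated paired t-test (limma) at p < 0.05 and log2 fold change >|0.5| vs DMSO.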

HUVEC [9] = assay: Effect on MTSS1 gene expression in serum-starved HUVEC after 6 hrs by microarray analysis relative to control; assay type: functional, Homo sapiens
HUVEC [10] = assay: Effect on MVD gene expression in serum-starved HUVEC after 6 hrs by microarray analysis relative to control; assay type: functional, Homo sapiens
Procedure, shortened: (§3)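 Serum-starved confluent HUVEC (pooled from 3–5 donors, passage ≤4) were treated with 2 μM compound or vehicle in 2.5% FBS for 6 h or 24 h, and total RNA was isolated. Hybridization was on Illumina Human-HT12. Data were processed with bgAdjust, vst and rsn normalization. Changes versus DMSO were called by moderated paired t-test at p < 0.05 and |log2 fold change| > 0.5.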

HUVEC [11] = assay: Effect on CCL8 gene expression in serum-starved HUVEC after 24 hrs by microarray analysis relative to control; assay type: functional, Homo sapiens
Procedure, shortened: (§4)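 Confluent serum-starved HUVEC (primary, pooled from 3–5 donors, passage ≤4) treated with 2 μM compound or DMSO vehicle in 2.5% FBS for 6 h or 24 h. Total RNA hybridized to Illumina Human-HT12 arrays, background-corrected, vst-transformed and rsn-normalized. Differential expression versus DMSO by moderated paired t-test (p < 0.05, |log2 fold change| > 0.5).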

HUVEC [12] = assay: Effect on ATP1B1 gene expression in serum-starved HUVEC after 6 hrs by microarray analysis relative to control; assay type: functional, Homo sapiens; procedure, shortened: as §2
HUVEC [13] = assay: Effect on TM7SF2 gene expression in serum-starved HUVEC after 6 hrs by microarray analysis relative to control; assay type: functional, Homo sapiens
HUVEC [14] = assay: Effect on ANGPTL4 gene expression in serum-starved HUVEC after 6 hrs by microarray analysis relative to control; assay type: functional, Homo sapiens; procedure, shortened: as §2
HUVEC [15] = assay: Effect on CENPW gene expression in serum-starved HUVEC after 24 hrs by microarray analysis relative to control; assay type: functional, Homo sapiens
Procedure, shortened: (§5)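 Serum-starved confluent HUVEC (primary, pooled from 3–5 donors, passage ≤4) treated with 2 μM test compound or DMSO vehicle (working dilutions ≤0.1% v/v) in presence of 2.5% FBS for 6 h or 24 h; total RNA hybridized to Illumina Human-HT12 arrays; background correction, vst, rsn normalization; moderated paired t-test versus DMSO, thresholds p < 0.05 and log2 fold change >|0.5|.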

HUVEC [16] = assay: Effect on ALDOC gene expression in serum-starved HUVEC after 6 hrs by microarray analysis relative to control; assay type: functional, Homo sapiens; procedure, shortened: as §2
HUVEC [17] = assay: Effect on CDCA8 gene expression in serum-starved HUVEC after 24 hrs by microarray analysis relative to control; assay type: functional, Homo sapiens; procedure, shortened: as §5
HUVEC [18] = assay: Effect on CTSH gene expression in serum-starved HUVEC after 6 hrs by microarray analysis relative to control; assay type: functional, Homo sapiens; procedure, shortened: as §1
HUVEC [19] = assay: Effect on IL1RL1 gene expression in serum-starved HUVEC after 24 hrs by microarray analysis relative to control; assay type: functional, Homo sapiens
HUVEC [20] = assay: Effect on ASAP1 gene expression in serum-starved HUVEC after 6 hrs by microarray analysis relative to control; assay type: functional, Homo sapiens; procedure, shortened: as §4
HUVEC [21] = assay: Effect on CCL5 gene expression in serum-starved HUVEC after 6 hrs by microarray analysis relative to control; assay type: functional, Homo sapiens; procedure, shortened: as §2
HUVEC [22] = assay: Effect on F2RL1 gene expression in serum-starved HUVEC after 6 hrs by microarray analysis relative to control; assay type: functional, Homo sapiens; procedure, shortened: as §4
HUVEC [23] = assay: Effect on INSIG1 gene expression in serum-starved HUVEC after 6 hrs by microarray analysis relative to control; assay type: functional, Homo sapiens; procedure, shortened: as §1
HUVEC [24] = assay: Effect on CYTL1 gene expression in serum-starved HUVEC after 24 hrs by microarray analysis relative to control; assay type: functional, Homo sapiens; procedure, shortened: as §5
HUVEC [25] = assay: Effect on VCAM1 gene expression in serum-starved HUVEC after 24 hrs by microarray analysis relative to control; assay type: functional, Homo sapiens
HUVEC [26] = assay: Effect on PALD1 gene expression in serum-starved HUVEC after 24 hrs by microarray analysis relative to control; assay type: functional, Homo sapiens; procedure, shortened: as §3
HUVEC [27] = assay: Effect on CD68 gene expression in serum-starved HUVEC after 6 hrs by microarray analysis relative to control; assay type: functional, Homo sapiens; procedure, shortened: as §2
HUVEC [28] = assay: Effect on RN7SK gene expression in serum-starved HUVEC after 6 hrs by microarray analysis relative to control; assay type: functional, Homo sapiens
HUVEC [29] = assay: Effect on KIF4A gene expression in serum-starved HUVEC after 6 hrs by microarray analysis relative to control; assay type: functional, Homo sapiens
HUVEC [30] = assay: Effect on RETSAT gene expression in serum-starved HUVEC after 24 hrs by microarray analysis relative to control; assay type: functional, Homo sapiens
HUVEC [31] = assay: Effect on MMP1 gene expression in serum-starved HUVEC after 6 hrs by microarray analysis relative to control; assay type: functional, Homo sapiens; procedure, shortened: as §3
HUVEC [32] = assay: Effect on IL10 gene expression in serum-starved HUVEC after 24 hrs by microarray analysis relative to control; assay type: functional, Homo sapiens; procedure, shortened: as §1
HUVEC [33] = assay: Effect on TAOK1 gene expression in serum-starved HUVEC after 6 hrs by microarray analysis relative to control; assay type: functional, Homo sapiens
HUVEC [34] = assay: Effect on CKS2 gene expression in serum-starved HUVEC after 24 hrs by microarray analysis relative to control; assay type: functional, Homo sapiens; procedure, shortened: as §1
HUVEC [35] = assay: Effect on ZAK gene expression in serum-starved HUVEC after 6 hrs by microarray analysis relative to control; assay type: functional, Homo sapiens
HUVEC [36] = assay: Effect on RHOB gene expression in serum-starved HUVEC after 6 hrs by microarray analysis relative to control; assay type: functional, Homo sapiens
HUVEC [37] = assay: Effect on PNISR gene expression in serum-starved HUVEC after 24 hrs by microarray analysis relative to control; assay type: functional, Homo sapiens; procedure, shortened: as §3
HUVEC [38] = assay: Effect on MBNL2 gene expression in serum-starved HUVEC after 24 hrs by microarray analysis relative to control; assay type: functional, Homo sapiens; procedure, shortened: as §3

COc1ccc(Cn2nc(-c3ccccc3)c3cc(Nc4ccc(N5CCN(C)CC5)cc4)nc(N4CCN(C)CC4)c32)cc1
log2FC (HUVEC [1]): -0.0221 | log2FC (HUVEC [2]): -0.2736 | log2FC (HUVEC [3]): 0.5151 | Activity [4]: Active | log2FC (HUVEC [5]): -0.7509 | fold change (FC) (HUVEC [6]): 0.8911 | log2FC (HUVEC [7]): 0.5089 | fold change (FC) (HUVEC [8]): 0.2037 | fold change (FC) (HUVEC [9]): 0.2099 | fold change (FC) (HUVEC [10]): 0.3962 | fold change (FC) (HUVEC [11]): -0.7427 | fold change (FC) (HUVEC [12]): 0.237 | log2FC (HUVEC [13]): 0.343 | log2FC (HUVEC [14]): -0.3836 | fold change (FC) (HUVEC [15]): -0.5146 | fold change (FC) (HUVEC [16]): 0.067 | fold change (FC) (HUVEC [17]): -0.8847 | fold change (FC) (HUVEC [18]): 0.4595 | fold change (FC) (HUVEC [19]): -0.5903 | fold change (FC) (HUVEC [20]): 0.6103 | fold change (FC) (HUVEC [21]): 0.2358 | fold change (FC) (HUVEC [22]): 0.5398 | fold change (FC) (HUVEC [23]): 1.0454 | fold change (FC) (HUVEC [24]): 0.5166 | log2FC (HUVEC [25]): -0.7052 | log2FC (HUVEC [26]): 0.5892 | fold change (FC) (HUVEC [27]): 0.5187 | log2FC (HUVEC [28]): -0.8368 | fold change (FC) (HUVEC [29]): 0.0285

COc1ccc(Cn2nc(-c3ccccc3)c3cc(Nc4ccc(N5CCN(C)CC5)cc4)nc(N4CCNCC4)c32)cc1
log2FC (HUVEC [30]): -0.5409 | log2FC (HUVEC [31]): -0.1422 | log2FC (HUVEC [32]): 0.5464 | log2FC (HUVEC [33]): -0.1058

COc1ccc(Cn2nc(-c3ccccc3)c3cc(Cl)nc(N4CCNCC4)c32)cc1
log2FC (HUVEC [34]): -0.5724 | log2FC (HUVEC [35]): 0.5589 | log2FC (HUVEC [36]): -0.225 | log2FC (HUVEC [37]): 0.0521 | log2FC (HUVEC [38]): 0.526
